We go through 16 compounds from ChEMBL document CHEMBL4118059, “Hirsutane-Type Sesquiterpenes with Inhibitory Activity of Microglial Nitric Oxide Production from the Red Alga-Derived Fungus Chondrostereum sp. NTOU4196” (J Nat Prod, 2017).

pIC50: −log10 of the molar value.

Data set [1] can be described thus: Cytotoxicity against LPS-induced mouse BV2 cells assessed as cell viability at 5 uM pretreated for 15 mins followed by LPS-stimulation measured after 24 hrs by MTT assay relative to control. Type of data set: cell-based, BV-2. Particulars: LPS-stimulated BV2 cells, read-out: Activity. The gist of the method:
(§1)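 BV-2 cells, LPS-activated, exposed to compounds at 2–20 μM. Viability was measured by MTT assay and expressed as mean ± SD of three independent experiments.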

The nature of data set [2]: Cytotoxicity against LPS-induced mouse BV2 cells assessed as cell viability at 2 uM pretreated for 15 mins followed by LPS-stimulation measured after 24 hrs by MTT assay relative to control. The class given is cell-based, BV-2. Particulars: LPS-stimulated BV2 cells, read-out: Activity. The method in brief: as §1
The nature of data set [3]: Cytotoxicity against LPS-induced mouse BV2 cells assessed as cell viability at 10 uM pretreated for 15 mins followed by LPS-stimulation measured after 24 hrs by MTT assay relative to control. Type of data set: cell-based, BV-2. Particulars: LPS-stimulated BV2 cells, read-out: Activity. The gist of the method:
as §1

The subject of data set [4] is BV-2. In words: Antineuroinflammatory activity in mouse BV2 cells assessed as inhibition of LPS-induced nitric oxide production by measuring nitrite levels at 20 uM pretreated for 15 mins followed by LPS-stimulation measured after 24 hrs by colorimetric method (reference value: 15 +/- 1 uM). The class given is functional.
The nature of data set [5]: Cytotoxicity against LPS-induced mouse BV2 cells assessed as cell viability at 20 uM pretreated for 15 mins followed by LPS-stimulation measured after 24 hrs by MTT assay relative to control. The class given is cell-based, BV-2. Particulars: LPS-stimulated BV2 cells, read-out: Activity. The gist of the method: as §1
For data set [6], the system named is BV-2. In words: Antineuroinflammatory activity in mouse BV2 cells assessed as inhibition of LPS-induced nitric oxide production at 20 uM pretreated for 15 mins followed by LPS-stimulation measured after 24 hrs by colorimetric method relative to control. Type of data set: functional.
The test system of data set [7] is BV-2. In words: Antineuroinflammatory activity in mouse BV2 cells assessed as inhibition of LPS-induced nitric oxide production pretreated for 15 mins followed by LPS-stimulation measured after 24 hrs by colorimetric method. The class given is functional, cell-based.
Data set [8] concerns BV-2. The experiment in a line: Antineuroinflammatory activity in mouse BV2 cells assessed as inhibition of LPS-induced nitric oxide production at 5 uM pretreated for 15 mins followed by LPS-stimulation measured after 24 hrs by colorimetric method relative to control. The class given is functional.

Consider `C=C1C(=O)C[C@@]2(OC)C[C@]3(O)CC(C)(C)C[C@@H]3[C@]12C`, for which the viability at 24 h, 5 µM in data set [1] amounted to 30%. Moreover, in data set [2], the viability at 24 h, 2 µM came out at 47%. For the same compound, the viability at 24 h, 10 µM in data set [3] came to 11%. In addition, the Activity in the data set on BV-2 [4] worked out at 4 µM. In data set [5], the viability at 24 h, 20 µM was 11%.

As for `C[C@@H]1C(=O)C[C@]2(O)C[C@@]3(O)CC(C)(C)C[C@H]3[C@]12C`, the Activity with BV-2 [4] came to 12 µM. Also, the viability at 24 h, 20 µM in data set [5] was found to be 83%.

In the case of `C[C@@H]1[C@@H](O)C[C@]2(O)[C@H](O)[C@H]3CC(C)(C)C[C@H]3[C@]12C`, the Activity with BV-2 [4] was 12 µM. For the same compound, in data set [5], the viability at 24 h, 20 µM stood at 83%.

Consider `C=C1[C@H](O)C[C@]2(O)C[C@]3(O)CC(C)(C)C[C@]3(O)[C@]12C`, for which the viability at 24 h, 5 µM in data set [1] was found to be 82%. Moreover, in data set [2], the viability at 24 h, 2 µM is 93%. Further, the viability at 24 h, 10 µM in data set [3] was determined as 73%. Besides, in the data set with BV-2 [4], the Activity amounted to 8 µM. Further, the inhibition at 20 µM with BV-2 [6] was 47%. For the same compound, in data set [5], the viability at 24 h, 20 µM amounted to 67%. In the data set with BV-2 [7], the inhibition entry is “Dose-dependent effect”.

As for `C=C1C(=O)C[C@]2(O)[C@H](O)C3=C(CC(C)(C)C3=O)[C@]12C`, the viability at 24 h, 5 µM in data set [1] is 95%. In addition, the viability at 24 h, 2 µM in data set [2] was determined as 95%. In data set [3], the viability at 24 h, 10 µM came to 89%. For the same compound, in the data set with BV-2 [4], the Activity was determined as 10 µM. Besides, the viability at 24 h, 20 µM in data set [5] came to 69%.

For `C[C@@H]1[C@@H](O)C[C@]2(O)CC3=C(CC(C)(C)C3=O)[C@]12C`, the Activity in the data set with BV-2 [4] amounted to 11.6 µM. Besides, in data set [5], the viability at 24 h, 20 µM stood at 97%.

`C=C1C(=O)C=C2C[C@@]3(O)CC(C)(C)C[C@H]3[C@]12C`: the viability at 24 h, 10 µM in data set [3] came out at 22%. Moreover, the Activity with BV-2 [4] is 4 µM. Besides, in data set [5], the viability at 24 h, 20 µM came to 12%.

Regarding `C[C@H]1[C@H](O)C[C@@]2(O)C[C@]3(O)CC(C)(C)C[C@@H]3[C@@]12C`, the Activity in the data set with BV-2 [4] was 13 µM.

For the compound `C=C1C(=O)C=C2C=C3[C@@H](O)C(C)(C)C[C@@]3(O)[C@]12C`, the viability at 24 h, 5 µM in data set [1] turned out to be 87%. For the same compound, the viability at 24 h, 2 µM in data set [2] was 94%. Also, the inhibition at 5 µM in the data set with BV-2 [8] came out at 53%. For the same compound, the viability at 24 h, 10 µM in data set [3] is 77%. Also, the Activity in the data set on BV-2 [4] was 8 µM. In addition, the viability at 24 h, 20 µM in data set [5] was 39%. For the same compound, the inhibition entry in the data set with BV-2 [7] is “Dose-dependent effect”.

`C[C@H]1C(=O)C=C2C=C3C(=O)C(C)(C)C[C@@]3(O)[C@@]21C`: in data set [3], the viability at 24 h, 10 µM amounted to 23%. Further, the Activity with BV-2 [4] is 4 µM. The viability at 24 h, 20 µM in data set [5] is 11%.

Consider `C[C@H]1C(=O)C=C2C=C3[C@@H](O)C(C)(C)C[C@@]3(O)[C@@]21C`, for which, in the data set on BV-2 [4], the Activity was determined as 12 µM. Moreover, in data set [5], the viability at 24 h, 20 µM amounted to 71%.

In the case of `C[C@@H]1[C@@H](O)C[C@]2(O)[C@H](O)C3=CC(C)(C)C[C@H]3[C@]12C`, the Activity with BV-2 [4] amounted to 14 µM. Further, in data set [5], the viability at 24 h, 20 µM stood at 87%.

As to `C[C@@H]1[C@@H](O)C[C@]2(O)C=C3C(=CC(C)(C)[C@@H]3O)[C@]12C`, the Activity in the data set with BV-2 [4] was found to be 11 µM. The viability at 24 h, 20 µM in data set [5] turned out to be 93%.

`COc1cc(/C=C/C(=O)CC(=O)/C=C/c2ccc(O)c(OC)c2)ccc1O` [CURCUMIN]: in the data set on BV-2 [7], the pIC50 is 5.22.

With `C[C@H]1C(=O)C[C@]2(O)C[C@@]3(O)CC(C)(C)C[C@H]3[C@]12C`, the Activity in the data set with BV-2 [4] came to 11 µM.

As to `C[C@H]1[C@@H](O)C[C@]2(O)C[C@@]3(O)CC(C)(C)C[C@H]3[C@]12C`, the Activity with BV-2 [4] turned out to be 13 µM.
